# Measured values published in paper PMC5091660 (Journal of medicinal chemistry, 2016).
# Entries after “also recorded” stand apart in the source; their conditions may differ.
# Columns and labels:
# recombinant human S1P2 = recombinant human S1P2 (Homo sapiens, UniProt O95136); experiment: competitive [^32P]S1P binding assay, S1P2
# S1P1 [1] = molecular target: T1, S1P1 (Homo sapiens, UniProt P21453); experiment: competitive [^32P]S1P binding assay, S1P1; settings: for decrease in S1P1 binding affinity relative to 28c: head group change of 28c; for IC50: S1P1 IC50, competition with [^32P]S1P, cell membranes expressing recombinant human S1P1
# T1 sequence (P21453 whole entry): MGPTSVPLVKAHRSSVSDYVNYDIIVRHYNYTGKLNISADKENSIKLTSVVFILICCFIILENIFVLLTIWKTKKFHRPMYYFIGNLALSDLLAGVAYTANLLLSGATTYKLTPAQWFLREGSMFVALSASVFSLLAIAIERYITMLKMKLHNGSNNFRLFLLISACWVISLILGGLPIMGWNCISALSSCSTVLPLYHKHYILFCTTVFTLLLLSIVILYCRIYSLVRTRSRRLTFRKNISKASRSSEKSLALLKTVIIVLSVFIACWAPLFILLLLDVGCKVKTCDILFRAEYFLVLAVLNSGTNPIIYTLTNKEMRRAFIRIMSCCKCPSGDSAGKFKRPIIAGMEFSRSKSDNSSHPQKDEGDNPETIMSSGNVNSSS
# recombinant human S1P3 = recombinant human S1P3 (Homo sapiens, UniProt Q99500); experiment: competitive [^32P]S1P binding assay, S1P3
# Sequence of recombinant human S1P3 (Q99500 whole entry): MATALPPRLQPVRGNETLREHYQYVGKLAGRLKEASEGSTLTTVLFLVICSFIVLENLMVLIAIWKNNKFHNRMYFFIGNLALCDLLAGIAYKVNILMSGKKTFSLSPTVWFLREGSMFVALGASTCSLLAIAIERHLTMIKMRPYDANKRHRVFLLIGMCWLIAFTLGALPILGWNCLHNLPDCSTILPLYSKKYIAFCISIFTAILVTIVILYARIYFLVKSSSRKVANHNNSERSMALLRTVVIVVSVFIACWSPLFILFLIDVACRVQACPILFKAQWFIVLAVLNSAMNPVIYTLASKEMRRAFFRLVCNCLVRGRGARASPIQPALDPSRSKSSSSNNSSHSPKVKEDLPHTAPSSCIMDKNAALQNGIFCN
# S1P1 [2] = molecular target: T1, S1P1; experiment: in vitro functional assay; type: cell-based
# Method in brief: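 S1P1-TANGO-U2OS cells at 312,500 cells/mL in unsupplemented Freestyle Expression Medium were grown 48 h at 37 °C, 5% CO2. Test compound in DMSO was added (controls 0.5% DMSO final), then incubated 5 h at 37 °C. LiveBLAzer FRET substrate mix with 10 mM probenecid was added for 2 h at r.t. in the dark. Read-out: excitation 405 nm, emission 460 and 535 nm.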
# [3] = system: liver of LPS-treated mice; experiment: [^15O]water microPET study of liver blood flow in LPS-treated and sham mice; type: in vivo, C57BL/6 mice; settings: 10 min scan after bolus injection via tail vein
# Method in brief: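 Adult male C57BL/6 mice (18–23 g) were pretreated ~24 h earlier with saline or LPS and kept under 2–3% isoflurane via nose cone on an Inveon PET/CT. After a transmission scan and CT, they received a bolus of [15O]water (30–55 MBq) by tail vein, followed by a 10 min dynamic scan, ~30 min before the 18F scan. Liver activity was expressed as SUV.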
# [4] = system: liver of LPS-treated mice; experiment: acute biodistribution in LPS-treated and sham mice; type: in vivo, C57BL/6 mice; settings: n = 4 per group
# Method in brief: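 About 24 h after sham or LPS treatment, mice received the 18F-labelled test compound (~20 μCi, 0.74 MBq, in 10% ethanol/saline) by tail vein. A separate set received [99mTc]mebrofenin (~4 μCi, 148 KBq) under 2–3% isoflurane/oxygen. Mice were euthanized at 30 or 60 min (n = 4 per group per tracer). Tissues were weighed and gamma-counted against a dilution of the injectate.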
# Sequence of recombinant human S1P2 (O95136 whole entry): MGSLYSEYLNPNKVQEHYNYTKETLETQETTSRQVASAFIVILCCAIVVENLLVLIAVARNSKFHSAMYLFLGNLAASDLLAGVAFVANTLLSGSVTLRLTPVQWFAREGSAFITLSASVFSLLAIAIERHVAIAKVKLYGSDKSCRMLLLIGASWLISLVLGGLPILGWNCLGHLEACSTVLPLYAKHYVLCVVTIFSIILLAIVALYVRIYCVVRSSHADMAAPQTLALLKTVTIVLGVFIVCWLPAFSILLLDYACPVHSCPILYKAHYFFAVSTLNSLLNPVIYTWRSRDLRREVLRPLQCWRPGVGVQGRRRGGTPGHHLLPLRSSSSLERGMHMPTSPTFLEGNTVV
molecule,measurement,setting,value
"O=C(O)C1CCN(Cc2ccc(-c3noc(-c4ccc(OCCF)c(C(F)(F)F)c4)n3)cc2)CC1 [Compound 28d, 1-(4-(5-(4-(2-Fluoroethoxy)-3-(trifluoromethyl)phenyl)-1,2,4-oxadiazol-3-yl)benzyl)piperidine-4-carboxylic Acid]",IC50,recombinant human S1P2,> 1 µM
same,decrease in S1P1 binding affinity relative to 28c,S1P1 [1],20 fold
same,IC50,recombinant human S1P3,> 1 µM
"O=C(O)C1CCN(c2ccc3oc(-c4ccc(-c5ccc(OCCF)cc5)c(C(F)(F)F)c4)nc3c2)CC1 [Compound 18c, 1-(2-(4′-(2-Fluoroethoxy)-2-(trifluoromethyl)-[1,1′-biphenyl]-4-yl)benzo[d]oxazol-5-yl)piperidine-4-carboxylic Acid]",EC50,S1P1 [2],0.0111 µM
"COc1ccc(-c2nc(-c3ccc(CN4CC(C(=O)O)C4)cc3)no2)cc1C(F)(F)F [Compound 28f, 1-(4-(5-(4-Methoxy-3-(trifluoromethyl)phenyl)-1,2,4-oxadiazol-3-yl)benzyl)azetidine-3-carboxylic Acid]",IC50,S1P1 [1],> 0.1 µM
"O=C(O)C1CCN(c2ccc3oc(-c4ccc(-c5ccc(C(F)(F)F)cc5)c(C(F)(F)F)c4)nc3c2)CC1 [Compound 18d, 1-(2-(2,4′-Bis(trifluoromethyl)-[1,1′-biphenyl]-4-yl)benzo[d]-oxazol-5-yl)piperidine-4-carboxylic Acid]",IC50,S1P1 [1],0.498 ± 0.335 µM
same,EC50,S1P1 [2],0.00447 µM
"O=C(O)C1CN(Cc2ccc(-c3noc(-c4ccc(OCCF)cc4)n3)cc2)C1 [Compound 28b, 1-(4-(5-(4-(2-Fluoroethoxy)phenyl)-1,2,4-oxadiazol-3-yl)benzyl)-azetidine-3-carboxylic Acid]",IC50,recombinant human S1P2,> 1 µM
same,IC50,recombinant human S1P3,> 1 µM
"O=C(O)C1CN(Cc2ccc(-c3noc(-c4ccc(OCCF)c(C(F)(F)F)c4)n3)cc2)C1 [Compound 28c, 1-(4-(5-(4-(2-Fluoroethoxy)-3-(trifluoromethyl)phenyl)-1,2,4-oxadiazol-3-yl)benzyl)azetidine-3-carboxylic Acid]",IC50,recombinant human S1P2,> 1 µM
same,IC50,recombinant human S1P3,> 1 µM
"FCCOc1ccc(-c2nc(-c3ccc(CNCc4nnn[nH]4)cc3)no2)cc1C(F)(F)F [Compound 28e, N-((1H-Tetrazol-5-yl)methyl)-1-(4-(5-(4-(2-fluoroethoxy)-3-(trifluoromethyl)phenyl)-1,2,4-oxadiazol-3-yl)phenyl)methanamine]",decrease in S1P1 binding affinity relative to 28c,S1P1 [1],over 100 fold
"O=C(O)C1CN(Cc2ccc3oc(-c4ccc(OCCF)c(C(F)(F)F)c4)nc3c2)C1 [Compound 15b, 1-((2-(4-(2-Fluoroethoxy)-3-(trifluoromethyl)phenyl)benzo[d]-oxazol-5-yl)methyl)azetidine-3-carboxylic Acid]",IC50,S1P1 [1],0.0764 ± 0.0216 µM
"COc1cccc(-c2ccc(-c3nc4cc(N5CCC(C(=O)O)CC5)ccc4o3)cc2C(F)(F)F)c1 [Compound 18e, 1-(2-(3′-Methoxy-2-(trifluoromethyl)-[1,1′-biphenyl]-4-yl)benzo-[d]oxazol-5-yl)piperidine-4-carboxylic Acid]",EC50,S1P1 [2],0.0049 µM
"O=C(O)c1ccc(-c2ccc3oc(-c4ccc(-c5ccc(F)nc5)c(C(F)(F)F)c4)nc3c2)s1 [Compound 16, 5-(2-(4-(6-Fluoropyridin-3-yl)-3-(trifluoromethyl)phenyl)benzo-[d]oxazol-5-yl)thiophene-2-carboxylic Acid]",IC50,S1P1 [1],0.334 ± 0.059 µM
same,EC50,S1P1 [2],0.00299 µM
[15OH2] [[^15O]water],liver uptake (TAC) in LPS-treated mice compared to sham mice,[3],no difference; also recorded: no significant change
"[^99mTc]-N-(3-bromo-2,4,6-trimethyacetanilide) iminodiacetic acid [[^99mTc]mebrofenin]",liver uptake in LPS-treated mice compared with sham mice,[4]; 30 min postinjection,increased
same,liver uptake in LPS-treated mice compared with sham mice,[4]; 60 min postinjection,absence of a significant difference; also recorded: no significant difference
"CCOc1ccc(-c2nc(-c3ccc(CN4CC(C(=O)O)C4)cc3)no2)cc1 [Compound 28a, 1-(4-(5-(4-Ethoxyphenyl)-1,2,4-oxadiazol-3-yl)benzyl)azetidine-3-carboxylic Acid]",IC50,recombinant human S1P2,> 1 µM
"O=C(O)C1CCN(c2ccc3oc(-c4ccc(-c5ccc(F)cc5)c(C(F)(F)F)c4)nc3c2)CC1 [Compound 18a, 1-(2-(4′-Fluoro-2-(trifluoromethyl)-[1,1′-biphenyl]-4-yl)benzo[d]-oxazol-5-yl)piperidine-4-carboxylic Acid]",EC50,S1P1 [2],0.00076 µM
"O=C(O)C1CCN(c2ccc3oc(-c4ccc(-c5ccccc5OCCF)c(C(F)(F)F)c4)nc3c2)CC1 [Compound 18b, 1-(2-(2′-(2-Fluoroethoxy)-2-(trifluoromethyl)-[1,1′-biphenyl]-4-yl)benzo[d]oxazol-5-yl)piperidine-4-carboxylic Acid]",EC50,S1P1 [2],0.00304 µM
